Experimental data published in the RNAGym collection of RNA variant scans (doi:10.1126/science.aae0568).
Variants at the floor of the assay were thinned out.

B1: tRNA (parent)
chain: GUUCCGUUGGCGUAAUGGUAACGCGUCUCCCUCCUAAGGAGAAGACUGCGGGUUCGAGUCCCGUACGGAACG

Variants of: B1
Assay: yeast fitness relative to wild type (ratio to wild type); higher = fitter; tRNA-Arg(CCU), competitive growth, 37 C, YPD
How it was run: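 Gene amplicons from the start population and from each of six end populations were read by 100-nucleotide paired-end sequencing. Those end populations came from pooled Saccharomyces cerevisiae strains carrying tRNA-Arg(CCU) gene variants at the native locus, competed in YPD at 37°C for 24 hours. Fitness relative to wild type was worked out from changes in genotype frequencies. Genotypes needed ≥ 100 starting reads, and estimates < 0.5 were set to 0.5.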

Compared with GUUCCGUUGGCGUAAUGGUAACGCGUCUCCCUCCUAACGAGAAGACUGCGGGUUCGAGUCCCGAACGACACG [G38C U64A G68A A69C], GUUCCGUUGGCGUAAUGGUAACGCGUCUCCCUCCUAACGAGAAGACUGCGGGUGCGAGUACCGUACGGAACG [G38C U54G C60A] is higher in yeast fitness: ≤ 0.5 for the first, 0.589 for the second.

Going from GUUCCGUUGGCGUAAUGGUAACGCGUCUCCCUCCUAAGAAGAAGACUGCGGGUUCGAGUCCCGUGCGGAACG [G39A A65G] to GUUCCGUUGGCGUAAUGGUAACGCGUCUCCCUCCUAAGAAGAAGACUGCGGGUUCGAGUCCCGUCCGGAACG [G39A A65C], the yeast fitness falls from 0.985 to 0.837.

First: GUUCCGUUGGCGUAAUGGUAACGCGUCUCCCUCCUAAGAAGAAGACUGCGGGUUCGAGUCCCGUAAGGAACG [G39A C66A]
Second: GUUCCGUUGGCGUAAUGGUAACGCGUCUCCCUCCUAAGAAGAAGACUGCGGGUUCGAGUCCCGUAGGGAACG [G39A C66G]
The yeast fitness of the first is lower: 0.698 for the first, 0.711 for the second.

First: GUUCCGUUGGCGUAAUGGUAACGCGUCUCCCUCCUAAGAAGAAGACUGCGGGUUCGAGUCCCGUACGGCACG [G39A A69C]
Second: GUUCCGUUGGCGUAAUGGUAACGCGUCUCCCUCCUAAGAAGAAGACUGCGGGUUCGAGUCCCGUACGGUACG [G39A A69U]
The yeast fitness of the first is lower: 0.818 for the first, 1.03 for the second.

GUUCCGUUGGCGUAAUGGUAACGCGUCUCCCUCCUAAGAAGAAGACUGCGGCUUGGAGUCCCAUACGGAACG [G39A G52C C55G G63A] and GUUCCGUUGGCGUAAUGGUAACGCGUCUCCCUCCUAAGAAGAAGACUGCGGGUUGAAGUCCCGUACGGUGCG [G39A C55G G56A A69U A70G] cannot be ordered by yeast fitness: ≤ 0.5 for the first, ≤ 0.5 for the second.

Compared with GUUCCGUUGGCGUAAUGGUAACGCGUCUCCCUCCUAAGAAGAAGACUGCGGGUUCGGGUCCCGUACGGAACG [G39A A57G], GUUCCGUUGGCGUAAUGGUAACGCGUCUCCCUCCUAAGAAGAAGACUGCGGGUUCGUGUCCCGUACGGAACG [G39A A57U] is higher in yeast fitness: 0.79 for the first, 0.834 for the second.

Going from GUUCCGUUGGCGUAAUGGUAACGCGUCUCCCUCCUAAGAAGAAGACUGCGGGUUCGAGUCCCGUACGGGGCG [G39A A69G A70G] to GUUCCGUUGGCGUAAUGGUAACGCGUCUCCCUCCUAAGAAGAAGACUGCGGGUUAAAGUCCCGUACCGAACG [G39A C55A G56A G67C], the yeast fitness falls from 0.946 to ≤ 0.5.

First: GUUCCGUUGGCGUAAUGGUAACGCGUCUCCCUCCUAAGAAGAAGACUGCGGCUUGGAGUACCGUACGGAACG [G39A G52C C55G C60A]
Second: GUUCCGUUGGCGUAAUGGUAACGCGUCUCCCUCCUAAGAAGAUGACUGCGGGUUCGGGUCCCGUACGGAACG [G39A A43U A57G]
The yeast fitness of the first is lower: ≤ 0.5 for the first, 0.562 for the second.

GUUCCGUUGGCGUAAUGGUAACGCGUCUCCCUCCUAAGAAGAAGACUGCGGGUUUGAGUCCCGUACGCGACG [G39A C55U G68C A69G] and GUUCCGUUGGCGUAAUGGUAACGCGUCUCCCUCCUAAGAAGAUGACUGCGGGAUCGUGUCCCGUUCGGAACG [G39A A43U U53A A57U A65U] cannot be ordered by yeast fitness: ≤ 0.5 for the first, ≤ 0.5 for the second.

Going from GUUCCGUUGGCGUAAUGGUAACGCGUCUCCCUCCUAAGCUGAAGACUGCGGGUUCGAGUCCCGGACGGAACG [G39C A40U U64G] to GUUCCGUUGGCGUAAUGGUAACGCGUCUCCCUCCUAAGAAGAAGACUGCGGGUUCGAGUCACGUACGGAACG [G39A C61A], the yeast fitness rises from ≤ 0.5 to 0.789.

First: GUUCCGUUGGCGUAAUGGUAACGCGUCUCCCUCCUAAGAAGAAGACUGCGGGUUCGAGUCUCGUACGGAACG [G39A C61U]
Second: GUUCCGUUGGCGUAAUGGUAACGCGUCUCCCUCCUAAGCCAGAGACUGCGGGUUCGAGUCCCGUUCGGAACG [G39C A40C G41A A42G A65U]
The yeast fitness of the first is higher: 0.866 for the first, ≤ 0.5 for the second.

Going from GUUCCGUUGGCGUAAUGGUAACGCGUCUCCCUCCUAAGAAGAAGACUGCGGGUUCGAGUCCGGUACGGAACG [G39A C62G] to GUUCCGUUGGCGUAAUGGUAACGCGUCUCCCUCCUAAGAAGAAGACAGCGGGUUUGAGUCCCGUACAGGACG [G39A U47A C55U G67A A69G], the yeast fitness falls from 0.752 to ≤ 0.5.

Compared with GUUCCGUUGGCGUAAUGGUAACGCGUCUCCCUCCUAAGAAGAACACUGCGGGUUCGAGUCCCGUACGGAACG [G39A G44C], GUUCCGUUGGCGUAAUGGUAACGCGUCUCCCUCCUAAGAAGAAGACUGCGGGUUCGAGUCCCGUACGUAACG [G39A G68U] is higher in yeast fitness: 0.816 for the first, 0.824 for the second.

First: GUUCCGUUGGCGUAAUGGUAACGCGUCUCCCUCCUAAGAAGAAGACUGCGGGUUCGAGCCCCGUACGGAACG [G39A U59C]
Second: GUUCCGUUGGCGUAAUGGUAACGCGUCUCCCUCCUAAGAAGAAGACUGCGGGUUCGAGUCACGUACGGUACG [G39A C61A A69U]
The yeast fitness of the first is higher: 0.956 for the first, ≤ 0.5 for the second.

Going from GUUCCGUUGGCGUAAUGGUAACGCGUCUCCCUCCUAAGAACAAGAAUGCGGGUUCGAGUCCCGUACGAAACG [G39A G41C C46A G68A] to GUUCCGUUGGCGUAAUGGUAACGCGUCUCCCUCCUAAGAAGAAAACUGCGAGUUCGAGUCCCGUACGGAACG [G39A G44A G51A], the yeast fitness rises from 0.55 to 0.597.

Going from GUUCCGUUGGCGUAAUGGUAACGCGUCUCCCUCCUAAGAAGAAGACUGCGGGUUGGAGUCCCGUACGGAACG [G39A C55G] to GUUCCGUUGGCGUAAUGGUAACGCGUCUCCCUCCUAAGAAGAAGACUGCGGGUUAGAGUCCCGUACGGAACG [G39A C55A], the yeast fitness falls from 0.726 to 0.696.

First: GUUCCGUUGGCGUAAUGGUAACGCGUCUCCCUCCUAAGAAGAAGACUGCGGGUUUGAGUCCCGUACGGAACG [G39A C55U]
Second: GUUCCGUUGGCGUAAUGGUAACGCGUCUCCCUCCUAAGAAGAAGACAGCGGGUUCGGGUCCCGUACGGAACG [G39A U47A A57G]
The yeast fitness of the first is higher: 0.873 for the first, ≤ 0.5 for the second.

Going from GUUCCGUUGGCGUAAUGGUAACGCGUCUCCCUCCUAAGAAGAAGACUGCGGGUUCGAGUGCCGUACGGAGCG [G39A C60G A70G] to GUUCCGUUGGCGUAAUGGUAACGCGUCUCCCUCCUAAGAAGAAGACUGCGGGUUCGAGUCCCGUACGGACCG [G39A A70C], the yeast fitness rises from ≤ 0.5 to 1.04.

Going from GUUCCGUUGGCGUAAUGGUAACGCGUCUCCCUCCUAAGCAGCAGCCUGCGGGUUCGAGUCCCGUACGGACCG [G39C A42C A45C A70C] to GUUCCGUUGGCGUAAUGGUAACGCGUCUCCCUCCUAAGAAGAAGACUGCGGGUUCGAGUGCCGUACGGAACG [G39A C60G], the yeast fitness rises from ≤ 0.5 to 0.666.
